Bioassay records as filed in PubChem.
Sampled rows, rich in hits. Any-hit rate of the full collection: about 3.8%.
OX1R antag-1 = antagonists of human orexin 1 receptor (OX1R) | OX1R-expressing cells, FRET antagonist read-out | inhibition, % at 6.6 µM | 330,000 compounds, 1.8% hits; in the data active = inhibition mostly above about 38%, no sharp cut-off; inactive = mostly below about 40%;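 note: 0% = agonist challenge alone and 100% = reference antagonist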
Target sequence (O43613 whole entry, looked up): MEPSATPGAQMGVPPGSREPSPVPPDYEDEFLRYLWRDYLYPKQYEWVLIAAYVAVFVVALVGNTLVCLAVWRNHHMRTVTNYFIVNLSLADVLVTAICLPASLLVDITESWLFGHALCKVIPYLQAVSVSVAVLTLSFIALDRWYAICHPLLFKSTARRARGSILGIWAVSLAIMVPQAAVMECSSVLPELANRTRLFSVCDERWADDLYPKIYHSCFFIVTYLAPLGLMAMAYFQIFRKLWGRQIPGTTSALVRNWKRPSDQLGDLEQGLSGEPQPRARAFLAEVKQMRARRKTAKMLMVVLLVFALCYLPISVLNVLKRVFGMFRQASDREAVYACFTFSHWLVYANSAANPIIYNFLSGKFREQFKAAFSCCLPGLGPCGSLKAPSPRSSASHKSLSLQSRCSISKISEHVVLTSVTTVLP
GPR7 antagonist = GPR7 receptor antagonists, primary screen, cell-based, fluorescence, single concentration; 290,000 compounds, 1.1% hits; GPR7-expressing cells, fluorescence antagonist assay; inhibition, % at 4.4 µM; AID 1861, 2009; in the data active = inhibition above about 16%, passing the limit was not always enough;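 note: cells stimulated with the agonist NPW; 0% = agonist with vehicle and 100% = vehicle without agonist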
OX1R antag-2 = OX1R (HCRTR1) antagonists, primary screen, fluorescence, CHO/OX1R cells, Fluo-8 calcium, orexin A | Orexin/Hypocretin receptor type 1 (Homo sapiens), O43613 | Fluo-8 calcium fluorescence | inhibition, % at 5 µM | 330,000 compounds, 0.43% hits | AID 434989, 2010;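 active = inhibition above its plate's threshold, mean inhibition of all tested compounds on the plate plus 3 SD, cut at about 37% in these data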;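 note: 0% = orexin A challenge wells and 100% = SB-334867-A antagonist wells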
MPTP block = mitochondrial permeability transition pore inhibitors, primary screen, biochemical, isolated mouse mitochondria, absorbance. Ca2+ swelling absorbance, 30 min. inhibition, % at 10 µM. 360,000 compounds, 1.4% hits;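 active = inhibition of 50% or more, scaled per plate between neutral and stimulator controls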;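 note: 0% = DMSO wells given calcium and 100% = 1 mM EGTA wells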
CHO parental Ca = ATP-evoked calcium signal inhibitors, parental CHO, primary screen, counter-screen for OX1R antagonist project, cell-based, fluorescence, Fluo-8 calcium dye. parental CHO-K1, ATP-induced calcium, Fluo-8 fluorescence. inhibition, % at 5.6 µM. 330,000 compounds, 0.63% hits. AID 463079, 2010;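 active = inhibition above that plate's mean sample inhibition plus 3 SD, cut at about 26% in these data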;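 note: 0% = ATP-challenged DMSO wells and 100% = DMSO wells without ATP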
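Test system: parental CHO cells; detection: calcium-sensitive Fluo-8 fluorescence; evaluation: percent inhibition of calcium signal; also added: ATP as calcium-mobilizing challenge; repeats: one well per compound; control set: ATP-challenged DMSO wells low, unchallenged DMSO wells high; compound: single nominal dose of 5.6 µM per compound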
The depositor's hits bear a star; . = not tested or not shown; ! = a repeat was not active.

SMILES	OX1R antag-1	GPR7 antagonist	OX1R antag-2	MPTP block	CHO parental Ca
O=C(CSCc1cccc(Br)c1)N=Nc1c(O)[nH]c2ccccc12	51*	-7	5	6	-16
NC(=S)N1OC[C@@H]2COc3ccc4ccccc4c3[C@@H]21	8	16*	13	0	0
CCN(CC)c1ccc(/C=N/NC(=O)c2cccc(S(=O)(=O)Nc3ccccc3OC)c2)c(O)c1	79*	-19	25	2	-10
COc1ccccc1-c1noc(CCC(=O)Nc2ccccc2Cl)n1	0	-8	-18	1	-21
CC(=O)Nc1ccc(NC(=O)C(C)OC(=O)CCCN2C(=O)c3cccc4cccc(c34)C2=O)cc1 (stereo not given)	74*	.	-4	0	-24
Cc1cc(=O)n2[nH]c(-c3ccc(C(C)(C)C)cc3)cc2n1	13	25*!	-10	2	-7
Cc1c(NS(=O)(=O)c2cccc3nsnc23)c(=O)n(-c2ccccc2)n1C	77*	-10	-12	-1	-11
Cc1cc(NC(=O)Cc2ccccc2)c2ccccc2n1	48	-1	35	45	33*
CNc1c(NS(=O)(=O)c2cc(Cl)ccc2OC)c(=O)oc2ccccc12	9	0	-19	1	-14
CCOc1ccc2nc(NC3=NC(c4ccc(OC)cc4)CC(=O)N3)nc(C)c2c1 (stereo not given)	4	-10	-51	2	-26
CCc1c(-c2ccc(Br)cc2)ncn1Cc1cccc(-c2ccccc2)c1	.	.	.	3	.
Oc1c(Br)cc(Br)cc1CNc1cccc2cccnc12	29*	-6	5	6	-9
CCC(CNc1cc(OC)cc2cccnc12)NC1CCCCC1 (stereo not given)	58*	-11	-21	1	-30
COc1ccccc1CNC(=O)C1CCN(S(=O)(=O)c2ccc3c(c2)NC(=O)CO3)CC1	13	29	-1	-3	-9
CSCCC(NS(=O)(=O)c1ccc(Cl)cc1)C(=O)OCC(=O)c1c(C)[nH]c2ccccc12 (stereo not given)	76*	12	79*	6	82*
O=C(NCCc1ccc(Cl)cc1Cl)c1cccnc1	2	-12	2	2	-15
O=C(Nc1ccc(Cl)cc1)Nc1ccc(Cl)c(Cl)c1	43*	.	84*	.	79*
CCOc1ccc(OCCC(=O)Nc2ccccc2C(=O)NC2CC2)cc1	.	.	.	-1	.
COc1ccc(CCNS(=O)(=O)c2ccc(N3CCCC3=O)cc2)cc1	23	1	-7	0	-9
CCCNC(=O)c1ccc(-c2nc3ccccc3s2)s1	61*	2	9	-4	-9
CCC(CO)[n+]1c(C)cc(/C=C2\Sc3ccccc3N2Cc2ccccc2)cc1C (stereo not given)	15	0	17	4	41*
COc1ccc(CC(=O)Nc2cccc(-c3nnc(-c4cccc(C)c4)o3)c2)cc1OC	110*	-8	89*	3	94*
CC(c1ccccn1)N(CCN(C)C)C(=S)Nc1cccc(F)c1 (stereo not given)	6	1	12	-2	-19
Cc1ccc2c(c1)N(C(=O)CCC(=O)N1CCN(c3cccc(C)c3C)CC1)CCO2	40*	-2	-28	2	-24
CC(C)[C@H](NC(=O)C1CC(=O)N(c2ccc3c(c2)OCO3)C1)C(=O)NC1CCCC1 (stereo not given in full)	16	-2	-10	-2	8
SMILES	OX1R antag-1	GPR7 antagonist	OX1R antag-2	MPTP block	CHO parental Ca
CCC(CC)C(C(=O)NCc1ccccc1)N1CCN(c2cccc(C)c2C)CC1 (stereo not given)	.	.	.	0	.
Cc1ccc(S(=O)(=O)NCCC(=O)OCc2ccc([N+](=O)[O-])cc2)cc1C	14	.	17	0	41*
COc1ccccc1CN1C(=O)c2ccccc2C1C(=O)NC1CCC(C)CC1 (stereo not given)	6	13	-6	2	-11
Cc1c(/C=N/NC(=O)c2ccc(O)cc2)c2ccccn2c1C(=O)c1ccc(F)cc1	16	20*	-18	-1	-9
Cc1cc(C)cc(NC(=O)c2ccc(CSc3nnnn3C)cc2)c1	49*	0	7	-1	-9
C#CCOCCOCCOCCNc1nc(N2CCN(C(=O)[C@H](CCCN=C(N)N)n3cc(C(N)[C@@H](C)CC)nn3)CC2)nc(N2CCN(C(=O)[C@H](CCC(=O)O)n3cc([C@@H](N)CCCCN)nn3)CC2)n1 (stereo not given in full)	0	.	-10	0	0
CCN(CC)c1ccc(C(=O)N/N=C/c2ccccc2OC(F)F)cc1	74*	-2	14	12	-25
CC(=O)NC(Cc1c[nH]c2ccccc12)C(=O)OCC(=O)Nc1ccc2c(c1)OCO2 (stereo not given)	51	3	13	0	6
COc1ccc(S(=O)(=O)N2CCCCC2)cc1NC(=O)Cc1cccs1	0	.	-7	0	-13
COC(=O)[C@]12CCCCC=C1N(CCc1ccc(OC)c(OC)c1)C(=O)[C@H](CC(=O)N1CCCCC1)C2	.	.	.	1	.
COc1ccccc1C(=O)Nc1ccc2c3c(cccc13)CC2	61*	-15	8	3	-19
CCNc1nc(NC(C)CC)nc(Oc2ccc(OCC)nn2)n1 (stereo not given)	22	-6	-15	2	-5
COCCNC(=S)N1CCN(c2nc(-c3ccc(F)cc3)cs2)CC1	-1	6	-10	0	-1
O=C(COc1ncnc2scc(-c3ccccc3)c12)NC1CCCc2ccccc21 (stereo not given)	73*	-16	8	-1	-9
CCOc1ccccc1NC(=O)CSc1nnc(-c2ccco2)n1Cc1ccco1	14	8	-50	0	-24
CCOC(=O)c1sc2nc[nH]c(=O)c2c1C	8	-15	3	2	-10
COc1cccc(-c2ccc(SCC(=O)c3ccccc3)nn2)c1	26	12	-23	0	4
CC1CCCN(C(=O)CNC(=O)c2sc3ccccc3c2Cl)C1 (stereo not given)	.	.	.	0	.
O=C(Nc1cccc(-c2cnc3ccccc3n2)c1)c1cccc(NC(=O)c2ccco2)c1	49*	-6	6	16	-5
Cc1cc(C(=O)Nc2ncn[nH]2)ccc1[N+](=O)[O-]	15	2	-11	1	-1
OCC[C@@H]1C[C@@H](O)[C@H](O)[C@@]2(CCCCO2)O1	19	.	1	0	1
C=CCn1c(C)cc(C(=O)CSc2nc3ccccc3[nH]2)c1C	42*	-7	46*	16	21
CC(=O)c1c(C)n([O-])c2ccc(C)cc2[n+]1=O	41*	-2	2	-2	-4
O=c1ccc2nc3ccccc3sc-2c1	.	.	.	12	.
CC1CCC2(CC1)NC(=O)N(CC(=O)Nc1ccc3c(c1)OCCO3)C2=O (stereo not given)	12	0	-10	0	-12
COc1ccccc1-c1nc(-c2ccccc2)[nH]c(=O)c1C#N	26	-4	-4	2	-11
O=C(Nc1ccccc1)c1snc2c(=O)[nH]cnc12	74*	-1	-25	-2	-16
O=C(c1ccc([N+](=O)[O-])cc1)N(c1ccccn1)c1ccccn1	74*	2	-11	-1	1
